pIC50: −log10 of the molar value. Activity calls are given as the source filed them. No cut-off for these calls is given here.
How the values were obtained:
[1] = test system: HeLa; experiment: Induction of apoptosis in human HeLa cells assessed as increase in caspase-8 activation at 7 to 11 uM by fluorometric assay; assay type: functional, cell-based; conditions: dose 7-11 µM
Procedure, shortened: (§1)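 HeLa seeded at 3 × 10^6 in 6-well plates, treated at 7 and 11 μM; caspase-3, -8 and -9 activity each measured by fluorometric kit per manufacturer's protocol; fluorescence read at ex 400 nm / em 505 nm; fold change versus control; mean ± SD.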

[2] = test system: HeLa; experiment: Induction of apoptosis in human HeLa cells assessed as cells with compromised membrane by measuring increase in red fluorescence intensity at 7 to 11 uM by acridine orange/ethidium bromide dual staining based fluorescence microscopy; assay type: functional, cell-based; conditions: dose 7-11 µM
Procedure, shortened: (§2)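 HeLa exposed to 7 and 11 μM versus untreated control; live/dead staining either with acridine orange–ethidium bromide dual stain (fluorescence, FITC filter) or with APOPercentage dye (pink uptake, brightfield); imaged on inverted microscope.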

[3] = test system: HeLa; experiment: Induction of cell cycle arrest in human HeLa cells assessed as proportion of cell accumulation at subG0 phase at 7 uM by propidium iodide staining based flow cytometry (reference value: 7.6%); assay type: functional
[4] = test system: HeLa; experiment: Induction of cell cycle arrest in human HeLa cells assessed as downregulation of Cdc25 protein expression at 7 to 11 uM by western blot analysis; assay type: functional, cell-based; conditions: dose 7-11 µM
Procedure, shortened: (§3)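 Protein extracted from treated and untreated HeLa, BCA-quantified and normalised; SDS-PAGE, PVDF transfer, 5% skim milk block; primary antibodies 18 h at 4 °C, HRP secondary; chemiluminescent detection of Cdk-2, cyclin A2, cyclin B1, Cdc-25 with β-actin loading control.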

[5] = test system: HeLa; experiment: Induction of mitochondrial membrane potential depolarization in human HeLa cells assessed as decrease in JC-1 aggregate to monomer ratio at 7 to 11 uM incubated for 24 hrs by JC-1 staining based fluorescence microscopic analysis; assay type: functional, cell-based; conditions: dose 7-11 µM
Procedure, shortened: (§4)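 HeLa treated for 24 h, then stained with JC-1 dye; red aggregate and green monomer fluorescence imaged on inverted microscope with FITC filter; aggregate-to-monomer ratio calculated relative to control; mean ± SD; scale bar 50 μm.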

[6] = test system: HeLa; experiment: Induction of cell cycle arrest in human HeLa cells assessed as proportion of cell accumulation at G1 phase at 7 uM by propidium iodide staining based flow cytometry (reference value: 67.7%); assay type: functional
[7] = test system: SiHa; experiment: Antiproliferative activity against human SiHa cells assessed as inhibition of cell growth incubated for 24 hrs by MTT assay; assay type: functional, cell-based
Procedure, shortened: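 Cervical squamous carcinoma cells were seeded at 8 × 10^3 cells per 100 μL and incubated 24 h before compound was added (5–100 μM). After 24 h exposure, cells were washed and given 0.5 mg/mL MTT in HBSS for 2–4 h at 37 °C in the dark. Formazan was solubilised in DMSO, absorbance read at 570 nm, and IC50 determined.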

[8] = test system: HeLa; experiment: Induction of apoptosis in human HeLa cells assessed as DNA fragmentation by measuring less intense peak for deoxyribose variation (1460-65 cm^-1) at 7 to 11 uM incubated for 24 hrs by surface-enhanced Raman spectroscopic analysis; assay type: functional, cell-based; conditions: dose 7-11 µM
Procedure, shortened: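 DNA isolated from control and 7 or 11 μM-treated HeLa, mixed 8:2 with 40–45 nm gold nanoparticles as SERS substrate, 10 min incubation; confocal Raman with 633 nm laser at 5 mW, 600 g/mm grating, 3 cm−1 resolution, 3 accumulations of 5 s integration.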

[9] = test system: HeLa; experiment: Induction of cell cycle arrest in human HeLa cells assessed as proportion of cell accumulation at subG0 phase at 11 uM by propidium iodide staining based flow cytometry (reference value: 7.6%); assay type: functional
[10] = test system: HeLa; experiment: Antimetastatic activity in human HeLa cells assessed as inhibition of cell migration at 3 to 6 uM measured after 24 to 48 hrs by scratch wound assay; assay type: functional, cell-based; conditions: dose 3-6 µM, time 24-48 hrs
Procedure, shortened: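 HeLa monolayer formed 24 h after seeding, scratched with a pipette tip and washed with PBS; treated at 3 and 6 μM, untreated cells as control; wound imaged at 0, 24 and 48 h; percentage wound closure/area measured by image analysis.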

[11] = test system: HeLa; experiment: Antimetastatic activity in human HeLa cells assessed as downregulation of Ki67 expression at 3 to 6 uM incubated for 24 hrs by DAPI staining based immunofluorescence analysis; assay type: functional, cell-based; conditions: dose 3-6 µM
Procedure, shortened: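 HeLa, 7 × 10^3 cells/well, treated at two concentrations for 24 h; fixed in 4% paraformaldehyde 15–30 min at 37 °C, permeabilised with 0.1% Triton-X 10 min, blocked in 5% BSA/PBST 1 h; Ki67 primary antibody overnight, then secondary antibody and DAPI counterstain; fluorescence microscopy imaging, fluorescence intensity quantified; mean ± SD.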

[12] = test system: HeLa; experiment: Induction of cell cycle arrest in human HeLa cells assessed as downregulation of Cyclin A2 protein expression at 7 to 11 uM by western blot analysis; assay type: functional, cell-based; conditions: dose 7-11 µM; procedure, shortened: as §3
[13] = test system: HeLa; experiment: Induction of apoptosis in human HeLa cells assessed as proportion of viable cells at 7 uM by AnnexinV-FITC/PI staining based FACS analysis (reference value: 77.7%); assay type: functional
[14] = test system: HeLa; experiment: Induction of apoptosis in human HeLa cells assessed as increase in caspase-9 activation at 7 to 11 uM by fluorometric assay; assay type: functional, cell-based; conditions: dose 7-11 µM; procedure, shortened: as §1
[15] = test system: HeLa; experiment: Induction of apoptosis in human HeLa cells assessed as DNA fragmentation at 7 to 11 uM incubated for 24 hrs by ethidium bromide staining based agarose gel electrophoresis analysis; assay type: functional, cell-based; conditions: dose 7-11 µM
Procedure, shortened: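 HeLa treated at 7 and 11 μM; genomic DNA isolated by kit, quantified by nanodrop and normalised; run on 0.8% agarose at 80 V, stained with ethidium bromide; laddering imaged by gel documentation.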

[16] = test system: HeLa; experiment: Induction of apoptosis in human HeLa cells assessed as cells with impaired membrane by measuring increase in pink colour intensity at 7 to 11 uM by APOP staining based microscopy; assay type: functional, cell-based; conditions: dose 7-11 µM; procedure, shortened: as §2
[17] = test system: HeLa; experiment: Induction of cell cycle arrest in human HeLa cells assessed as proportion of cell accumulation at G1 phase at 11 uM by propidium iodide staining based flow cytometry (reference value: 67.7%); assay type: functional
[18] = test system: HeLa; experiment: Induction of mitochondrial membrane potential depolarization in human HeLa cells assessed as increase in JC-1 monomers by measuring increase in green fluorescence intensity at 7 to 11 uM incubated for 24 hrs by JC-1 staining based fluorescence microscopic analysis; assay type: functional, cell-based; conditions: dose 7-11 µM; procedure, shortened: as §4
[19] = test system: A549; experiment: Antiproliferative activity against human A549 cells assessed as inhibition of cell growth incubated for 24 hrs by MTT assay; assay type: functional, cell-based; conditions: A549, 24 h
Procedure, shortened: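 Cells kept in DMEM with 10% FBS and 1% antibiotic-antimycotic at 37 °C and 5% CO2. Seeded at 8 × 10^3 cells per 100 μL and left 24 h, then exposed 24 h to 5, 10, 20, 50 or 100 μM. MTT at 0.5 mg/mL in HBSS was added for 2–4 h at 37 °C in the dark. Formazan was dissolved in DMSO, A570 was read, and IC50 was derived.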

[20] = test system: HeLa; experiment: Induction of apoptosis in human HeLa cells assessed as proportion of necrotic cells at 7 uM by AnnexinV-FITC/PI staining based FACS analysis (reference value: 3.4%); assay type: functional

Question: Which results are given for C[C@@H](C[C@@H](O)[C@@H]1OC1(C)C)[C@@H]1CC[C@]2(C)C3=CC[C@H]4C(C)(C)C(=O)CC[C@]4(C)[C@H]3CC[C@@]12C?
Answer: Activity [1]: Active; Activity [2]: Active; Activity [3]: 25.6%; Activity [4]: Active; Activity [5]: Active; Activity [6]: 64%; pIC50 [7]: 4.79; Activity [8]: Active; Activity [9]: 39.5%; Activity [10]: Active; Activity [11]: Active; Activity [12]: Active; Activity [13]: 38.3%; Activity [14]: Active; Activity [15]: Active; Activity [16]: Active; Activity [17]: 44.1%; Activity [18]: Active; pIC50 [19]: 4.51; Activity [20]: 0.7%

Reference: ChEMBL document CHEMBL6083205, “A comprehensive apoptotic assessment of niloticin in cervical cancer cells: a tirucallane-type triterpenoid from Aphanamixis polystachya (Wall.) Parker” (RSC Med Chem, 2024)
